The test system of data set [1] is Human adenovirus 5. The experiment in a line: Antiviral activity against Human adenovirus 5 infected in human A549 cells assessed as inhibition of viral entry after 48 hrs by GFP reporter gene based assay. It is filed as functional, organism-based. To be noted: Human mastadenovirus C, A549, 48 h. Summed up:
(§1)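 Entry assay in A549 epithelial cells infected with HAdV5-GFP at high MOI, with compound present throughout and 48 h incubation. GFP expression is the read-out.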
(In general: Reporter assays use an easily measured gene product as a stand-in for the process of interest.)

Data set [2] relates to Human adenovirus 5. Briefly: Antiviral activity against Human adenovirus 5 infected in 293beta5 cells assessed as inhibition of plaque formation incubated for 7 days by GFP reporter gene assay. The class given is functional, organism-based. As to conditions: Human mastadenovirus C, 293beta5, 168 h. The essentials:
(§2)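 HAdV5-GFP plaque assay in 293β5 cells at low MOI. Inhibition is expressed as percent of the infected control, with single-dose screening at 10 μM. Compounds giving >90% inhibition went on to IC50 determination. Values are means ± SD of triplicate samples from three independent experiments.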

The subject of data set [3] is Human adenovirus 5. The experiment in a line: Antiviral activity against Human adenovirus 5 infected in human A549 cells assessed as inhibition of viral entry at 50 uM after 48 hrs by GFP reporter gene based assay relative to control. As to conditions: Human mastadenovirus C, A549, 48 h. The class given is functional. The essentials: as §1
The test system of data set [4] is Human adenovirus 5. The experiment in a line: Antiviral activity against Human adenovirus 5 infected in human A549 cells assessed as inhibition of viral DNA replication by measuring number of viral DNA copies at 10 uM after 24 hrs by RT-qPCR analysis (reference value: 100 +/- 1.55%). It is filed as functional. On the set-up: scale not given: the % may be the effect or the level left. (In general: Real-time PCR tracks product formation cycle by cycle.)

Data set [5] deals with Human adenovirus 5. The experiment in a line: Antiviral activity against Human adenovirus 5 infected in 293beta5 cells assessed as inhibition of viral infection at 10 uM measured after 5 to 10 mins post infection by GFP reporter gene assay relative to control. The class given is functional. Also on record: scale not given: the % may be the effect or the level left.
Data set [6] concerns Human adenovirus 5. The experiment in a line: Antiviral activity against Human adenovirus 5 infected in human A549 cells asssessed as inhibition of viral entry by measuring nuclear-associated viral genome level at 10 uM after 45 mins by RT-PCR analysis (reference value: 100.24 +/- 2.77%). It is filed as functional. Also on record: scale not given: the % may be the effect or the level left. Summed up: (§3)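 Nuclear HAdV genome levels in treated cells were quantified at 45 min post-infection and compared with DMSO-treated cells. […] Bars are means ± SD of triplicate samples.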

Data set [7] relates to Human adenovirus 5. Briefly: Antiviral activity against Human adenovirus 5 infected in 293beta5 cells assessed as inhibition of plaque formation at 10 uM incubated for 7 days by GFP reporter gene assay relative to control. The class given is functional. To be noted: Human mastadenovirus C, 293beta5, 168 h. The essentials: as §2
Data set [8] has as its system Human adenovirus 5. The experiment in a line: Antiviral activity against Human adenovirus 5 infected in human A549 cells assessed as fold reduction in virus yield at 10 uM after 48 hrs endpoint dilution method relative to control. It is filed as functional.
Data set [9] has as its system Human adenovirus 5. Briefly: Antiviral activity against Human adenovirus 5 infected in 293beta5 cells assessed as inhibition of viral replication at 10 uM after 20 mins post infection by GFP reporter gene assay relative to control. It is filed as functional. As to conditions: Human mastadenovirus C, 293beta5, 20 min.
Data set [10] concerns Human adenovirus 5. The experiment in a line: Antiviral activity against Human adenovirus 5 infected in 293beta5 cells assessed as reduction in inhibition of viral replication at 10 uM preincubated for 60 mins followed by viral infection by GFP reporter gene assay. It is filed as functional, organism-based.
Data set [11] has as its system Human adenovirus 5. Briefly: Antiviral activity against Human adenovirus 5 infected in human A549 cells assessed as fold reduction in virus yield at 20 uM after 48 hrs endpoint dilution method relative to control. The class given is functional.
Data set [12] is described as follows: Cytotoxicity against human A549 cells assessed as reduction in cell viability after 48 hrs by alamar blue assay. It is filed as cell-based. A general note: Alamar Blue is a resazurin reagent that responds to reducing activity.
For data set [13], the system named is Human adenovirus 5. Briefly: Antiviral activity against Human adenovirus 5 infected in human A549 cells asssessed as inhibition of viral entry by measuring nuclear-associated viral genome level at 20 uM after 45 mins by RT-PCR analysis (reference value: 100.24 +/- 2.77%). Also on record: scale not given: the % may be the effect or the level left. The class given is functional. The essentials: as §3

Data set [14] has as its system Human adenovirus 5. The experiment in a line: Antiviral activity against Human adenovirus 5 infected in human A549 cells assessed as inhibition of viral DNA replication by measuring number of viral DNA copies at 20 uM after 24 hrs by RT-qPCR analysis (reference value: 100 +/- 1.55%). It is filed as functional. On the set-up: scale not given: the % may be the effect or the level left.

Data set [15] in a line: Selectivity index, ratio of CC50 for cytotoxicity against human A549 cells to IC50 for antiviral activity against Human adenovirus 5 infected in 293beta5 cells assessed as inhibition of plaque formation after 7 days. To be noted: read-out: Ratio CC50/IC50. It is filed as toxicity, cell-based.

Calls of active or inactive are those of the source. No cut-off for these calls is given here.

In general, IC50 refers to the point on the concentration scale where inhibition reaches its midpoint. As a reminder, the inhibition is the percentage by which the read-out fell short of the control. The CC50 is the concentration that lowers cell viability or growth by half.

Take `O=C(Nc1ccc(C(F)(F)F)cc1Cl)c1cc(Cl)ccc1O`: the results for the IC50 in data set [1] and in data set [2] were 1670 nM and 80 nM, respectively. The inhibition at 50 µM in data set [3] came out at 100%. Further, the Activity in [4] is 27.03%; in data set [5], 20%; in data set [6], 46.53%. Besides, the inhibition at 10 µM in [7] worked out at 100%. Besides, in data set [8], the “fold change (FC)” value was 175.
For `O=C(N[C@H](Cc1ccccc1)C(=O)Nc1ccc([N+](=O)[O-])cc1Cl)c1cc(Cl)ccc1O`, the IC50 in data set [1] is 9700 nM; in data set [2], 300 nM. In addition, the inhibition at 10 µM is 50% in data set [9] and 100% in [7]. Also, in [10], the outcome was Active. Further, the “fold change (FC)” value in data set [11] was 528. Moreover, the 50% cytotoxic concentration (CC50) at 48 h in [12] amounted to 77900 nM. The Activity is reported as 32.21% in data set [13] and 25.78% in [14]. The selectivity ratio at 168 h in data set [15] turned out to be 260.
